Tests used:
DAPK1 = DAPK1 (Homo sapiens, UniProt P53355); assay: Radioactive [γ-33P]ATP kinase activity assay, DAPK1; format: biochemical; conditions: read-out: IC50 DAPK1; 100 μM ATP
Summary of the method: (§1)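 Commercial human kinase and substrate were used, except the PAK1 kinase domain (residues 249–545), which was expressed and purified in-house. Serial inhibitor concentrations were preincubated 15 min with kinase and substrate in 20 mM MOPS pH 7.0, 30 mM MgCl₂, 0.8 μg/μL BSA and 5% DMSO. The reaction was started with ATP (final 100 μM) plus [γ-³³P]ATP. Reactions were spotted on P81 paper, washed and scintillation-counted. IC50 was the concentration giving background-corrected CPM at 50% of control.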

[1] = tested on: panels of human wild type protein kinases; assay: Millipore KinaseProfiler selectivity profile over whole panel; format: biochemical; conditions: compound 10 nM, 10 μM ATP, panel of 102 kinases
Summary of the method: (§2)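 Single-concentration screen on a commercial panel of human wild-type kinases. Test compound was at 10 nM with 10 μM ATP. Only kinases whose assay concentration was at or below the inhibitor concentration were included, giving 102 kinases. Percentage kinase activity was measured in duplicate and averaged.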

[2] = target: PAK1 kinase domain (residues 249 to 545) (Homo sapiens, UniProt Q13153); assay: Radioactive [γ-33P]ATP kinase activity assay, PAK1; format: biochemical; conditions: read-out: IC50 PAK1; 100 μM ATP
PAK1 kinase domain (residues 249 to 545), sequence (Q13153 249-545): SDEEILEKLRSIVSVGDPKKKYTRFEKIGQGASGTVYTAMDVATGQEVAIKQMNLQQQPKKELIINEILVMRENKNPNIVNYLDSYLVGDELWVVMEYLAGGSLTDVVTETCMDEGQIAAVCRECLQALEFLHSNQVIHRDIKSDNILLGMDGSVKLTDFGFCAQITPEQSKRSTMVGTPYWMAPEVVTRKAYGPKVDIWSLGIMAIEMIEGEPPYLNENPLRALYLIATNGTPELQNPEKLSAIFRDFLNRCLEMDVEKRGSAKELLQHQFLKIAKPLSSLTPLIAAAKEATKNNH
Summary of the method: as §1

PIM1 [3] = target: T1, PIM1 (Homo sapiens, UniProt P11309); assay: Radioactive [γ-33P]ATP kinase activity assay, PIM1; format: biochemical; conditions: read-out: IC50 PIM1; 100 μM ATP
T1 sequence (P11309 whole entry): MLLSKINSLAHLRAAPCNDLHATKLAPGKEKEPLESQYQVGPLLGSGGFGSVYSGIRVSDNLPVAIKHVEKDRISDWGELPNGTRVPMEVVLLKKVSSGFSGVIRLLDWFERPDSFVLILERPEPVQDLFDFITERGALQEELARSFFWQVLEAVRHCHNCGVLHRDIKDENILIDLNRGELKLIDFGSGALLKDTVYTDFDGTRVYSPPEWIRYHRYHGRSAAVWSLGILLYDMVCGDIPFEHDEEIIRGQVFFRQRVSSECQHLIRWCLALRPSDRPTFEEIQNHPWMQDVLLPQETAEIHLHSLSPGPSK
Summary of the method: as §1

GSK3α [4] = target: T2, GSK3α (Homo sapiens, UniProt P49840); assay: Radioactive [γ-33P]ATP kinase activity assay, GSK3α; format: biochemical
T2 sequence (P49840 whole entry): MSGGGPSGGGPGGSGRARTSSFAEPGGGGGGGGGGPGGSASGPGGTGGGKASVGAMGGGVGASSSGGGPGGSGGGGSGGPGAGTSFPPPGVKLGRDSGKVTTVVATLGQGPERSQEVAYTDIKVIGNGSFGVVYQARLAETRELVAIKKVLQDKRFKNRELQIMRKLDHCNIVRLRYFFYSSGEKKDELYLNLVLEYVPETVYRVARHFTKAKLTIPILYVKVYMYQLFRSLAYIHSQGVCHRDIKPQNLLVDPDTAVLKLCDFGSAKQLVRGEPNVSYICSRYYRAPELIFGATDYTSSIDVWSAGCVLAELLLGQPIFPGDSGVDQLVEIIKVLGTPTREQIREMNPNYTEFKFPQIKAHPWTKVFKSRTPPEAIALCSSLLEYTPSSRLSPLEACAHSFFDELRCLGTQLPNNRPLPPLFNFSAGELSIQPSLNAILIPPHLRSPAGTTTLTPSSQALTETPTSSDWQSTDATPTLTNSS
Summary of the method: as §1

CLK2 = CLK2 (Homo sapiens, UniProt P49760); assay: Millipore KinaseProfiler single-concentration screen, CLK2; format: biochemical; conditions: compound 10 nM, 10 μM ATP
CLK2, sequence (P49760 whole entry): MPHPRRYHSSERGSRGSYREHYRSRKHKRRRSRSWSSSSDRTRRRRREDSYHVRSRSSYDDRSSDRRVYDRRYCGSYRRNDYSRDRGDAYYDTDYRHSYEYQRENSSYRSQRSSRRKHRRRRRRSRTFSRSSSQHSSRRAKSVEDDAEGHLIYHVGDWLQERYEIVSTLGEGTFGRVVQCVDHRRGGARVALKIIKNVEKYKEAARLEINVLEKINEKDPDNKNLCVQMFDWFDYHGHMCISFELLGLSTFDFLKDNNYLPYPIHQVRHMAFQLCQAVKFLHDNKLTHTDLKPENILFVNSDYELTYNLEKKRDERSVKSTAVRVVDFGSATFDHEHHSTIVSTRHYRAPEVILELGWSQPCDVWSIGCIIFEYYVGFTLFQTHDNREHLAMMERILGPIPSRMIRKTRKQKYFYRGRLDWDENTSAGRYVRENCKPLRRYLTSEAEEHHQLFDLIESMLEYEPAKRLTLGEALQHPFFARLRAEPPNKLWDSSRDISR
Summary of the method: as §2

PIM1 [5] = target: T1, PIM1; assay: Millipore KinaseProfiler single-concentration screen, PIM1; format: biochemical; conditions: compound 10 nM, 10 μM ATP
Summary of the method: as §2

FLT4 = FLT4 (Homo sapiens, UniProt P35916); assay: Radioactive [γ-33P]ATP kinase activity assay, FLT4; format: biochemical; conditions: read-out: IC50 FLT4; 100 μM ATP
FLT4, sequence (P35916 25-1363): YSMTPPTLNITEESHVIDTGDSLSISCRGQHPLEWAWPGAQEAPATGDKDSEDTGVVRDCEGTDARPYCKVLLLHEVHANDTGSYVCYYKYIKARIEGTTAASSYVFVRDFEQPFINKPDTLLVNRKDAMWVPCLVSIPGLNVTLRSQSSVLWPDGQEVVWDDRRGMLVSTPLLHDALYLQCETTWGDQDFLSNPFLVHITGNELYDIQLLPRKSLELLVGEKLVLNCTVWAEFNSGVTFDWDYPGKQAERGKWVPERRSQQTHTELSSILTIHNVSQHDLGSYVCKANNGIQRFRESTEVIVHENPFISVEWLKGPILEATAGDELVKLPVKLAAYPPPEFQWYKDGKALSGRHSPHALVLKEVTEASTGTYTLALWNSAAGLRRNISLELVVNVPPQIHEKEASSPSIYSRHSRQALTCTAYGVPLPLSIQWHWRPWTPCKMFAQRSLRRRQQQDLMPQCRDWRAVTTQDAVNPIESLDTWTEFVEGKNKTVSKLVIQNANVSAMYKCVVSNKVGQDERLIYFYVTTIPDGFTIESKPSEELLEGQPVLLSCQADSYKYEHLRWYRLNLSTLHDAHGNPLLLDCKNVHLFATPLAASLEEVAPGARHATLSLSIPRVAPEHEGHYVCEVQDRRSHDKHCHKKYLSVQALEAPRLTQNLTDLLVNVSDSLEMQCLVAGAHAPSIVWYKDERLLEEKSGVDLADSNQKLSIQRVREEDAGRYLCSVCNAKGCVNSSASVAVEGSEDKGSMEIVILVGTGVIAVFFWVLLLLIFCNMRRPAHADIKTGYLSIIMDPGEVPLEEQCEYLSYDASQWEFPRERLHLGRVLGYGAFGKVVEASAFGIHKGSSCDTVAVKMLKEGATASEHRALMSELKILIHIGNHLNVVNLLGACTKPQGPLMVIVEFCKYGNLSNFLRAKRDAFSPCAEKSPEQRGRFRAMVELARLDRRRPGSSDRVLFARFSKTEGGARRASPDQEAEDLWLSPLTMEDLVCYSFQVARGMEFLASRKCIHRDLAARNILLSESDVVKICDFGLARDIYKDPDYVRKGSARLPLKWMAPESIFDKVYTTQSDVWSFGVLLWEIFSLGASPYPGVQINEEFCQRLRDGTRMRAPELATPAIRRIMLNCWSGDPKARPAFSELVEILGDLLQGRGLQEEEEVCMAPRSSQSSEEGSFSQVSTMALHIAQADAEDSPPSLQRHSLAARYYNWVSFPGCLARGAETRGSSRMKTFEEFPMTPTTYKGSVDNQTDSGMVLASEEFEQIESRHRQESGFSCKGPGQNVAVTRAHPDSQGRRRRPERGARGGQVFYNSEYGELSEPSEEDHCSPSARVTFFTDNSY
Summary of the method: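 Radiometric assay with commercial human FLT4 and substrate. Serial inhibitor concentrations were preincubated 45 min with kinase and substrate in 20 mM MOPS pH 7.0, 30 mM MgCl₂, 0.8 μg/μL BSA and 5% DMSO. The reaction was started with ATP (final 100 μM) containing [γ-³³P]ATP. Reactions were stopped on P81 paper, washed and scintillation-counted. IC50 was the concentration giving 50% of control CPM after background correction.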

GSK3β [6] = target: T3, GSK3β (Homo sapiens, UniProt P49841); assay: Radioactive [γ-33P]ATP kinase activity assay, GSK3β; format: biochemical; conditions: read-out: IC50 GSK3β; 100 μM ATP
T3 sequence (P49841 whole entry): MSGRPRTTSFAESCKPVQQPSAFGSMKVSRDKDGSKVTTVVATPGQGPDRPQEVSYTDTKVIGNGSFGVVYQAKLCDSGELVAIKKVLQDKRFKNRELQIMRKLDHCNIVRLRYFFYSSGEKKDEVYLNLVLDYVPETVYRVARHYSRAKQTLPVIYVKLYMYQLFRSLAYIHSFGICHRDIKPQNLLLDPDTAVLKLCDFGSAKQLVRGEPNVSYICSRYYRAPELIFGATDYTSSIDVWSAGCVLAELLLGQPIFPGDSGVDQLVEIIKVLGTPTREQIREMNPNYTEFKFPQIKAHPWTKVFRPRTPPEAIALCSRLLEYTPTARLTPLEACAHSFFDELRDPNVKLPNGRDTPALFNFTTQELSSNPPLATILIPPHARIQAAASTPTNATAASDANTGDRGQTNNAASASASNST
Summary of the method: as §1

MLCK = assay: Radioactive [γ-33P]ATP kinase activity assay, MLCK; format: biochemical, human; conditions: read-out: IC50 MLCK; 100 μM ATP
Summary of the method: as §1

GSK3α [7] = target: T2, GSK3α; assay: Millipore KinaseProfiler single-concentration screen, GSK3α; format: biochemical; conditions: compound 10 nM, 10 μM ATP
Summary of the method: as §2

GSK3β [8] = target: T3, GSK3β; assay: Millipore KinaseProfiler single-concentration screen, GSK3β; format: biochemical; conditions: compound 10 nM, 10 μM ATP
Summary of the method: as §2

DAPK1, sequence (P53355 whole entry, the tested form may be a part): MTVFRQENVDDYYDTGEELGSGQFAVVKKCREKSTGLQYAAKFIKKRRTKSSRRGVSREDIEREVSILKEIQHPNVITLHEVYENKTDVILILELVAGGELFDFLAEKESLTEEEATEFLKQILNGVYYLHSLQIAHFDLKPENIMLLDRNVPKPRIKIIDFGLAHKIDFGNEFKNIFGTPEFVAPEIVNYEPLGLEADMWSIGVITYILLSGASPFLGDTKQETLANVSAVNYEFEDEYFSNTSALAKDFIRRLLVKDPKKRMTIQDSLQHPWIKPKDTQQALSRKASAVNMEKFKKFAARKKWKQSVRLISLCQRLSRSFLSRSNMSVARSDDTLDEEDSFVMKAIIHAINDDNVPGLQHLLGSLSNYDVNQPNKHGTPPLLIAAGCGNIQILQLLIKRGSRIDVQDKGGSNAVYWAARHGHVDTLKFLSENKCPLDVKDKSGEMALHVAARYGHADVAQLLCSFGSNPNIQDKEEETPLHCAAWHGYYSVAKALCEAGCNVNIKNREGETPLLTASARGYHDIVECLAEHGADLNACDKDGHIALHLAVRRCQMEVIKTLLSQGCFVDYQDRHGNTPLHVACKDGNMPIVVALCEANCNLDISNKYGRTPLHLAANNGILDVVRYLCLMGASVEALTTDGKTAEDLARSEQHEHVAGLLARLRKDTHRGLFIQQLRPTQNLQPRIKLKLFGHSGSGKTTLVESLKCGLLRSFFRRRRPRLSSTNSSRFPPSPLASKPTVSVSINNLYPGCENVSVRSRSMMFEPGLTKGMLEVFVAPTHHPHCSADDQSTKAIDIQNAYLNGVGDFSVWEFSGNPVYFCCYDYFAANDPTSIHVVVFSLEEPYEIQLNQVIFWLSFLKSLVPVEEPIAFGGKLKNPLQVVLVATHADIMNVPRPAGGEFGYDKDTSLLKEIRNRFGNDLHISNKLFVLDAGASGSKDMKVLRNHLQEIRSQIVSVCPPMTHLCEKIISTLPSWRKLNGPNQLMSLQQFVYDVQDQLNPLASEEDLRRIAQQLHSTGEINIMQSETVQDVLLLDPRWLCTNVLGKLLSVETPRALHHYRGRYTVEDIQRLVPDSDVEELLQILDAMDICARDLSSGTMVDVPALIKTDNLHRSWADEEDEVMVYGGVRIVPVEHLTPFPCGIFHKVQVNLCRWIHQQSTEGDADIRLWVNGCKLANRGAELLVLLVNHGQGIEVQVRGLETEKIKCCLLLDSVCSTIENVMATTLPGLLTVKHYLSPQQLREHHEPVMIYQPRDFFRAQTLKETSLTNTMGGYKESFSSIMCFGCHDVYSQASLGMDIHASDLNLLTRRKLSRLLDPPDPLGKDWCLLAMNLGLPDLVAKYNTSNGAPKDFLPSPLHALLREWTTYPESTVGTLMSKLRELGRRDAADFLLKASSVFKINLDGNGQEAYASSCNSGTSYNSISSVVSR

Compound: Nc1cnc2c(c1)c1c(c3c4ccccc4[n-]c23)C(=O)NC1=O.[C-]#[O+].[Cl][Ru+3].[NH-]Cc1ccccn1 [Λ-OS1]
- IC50 (DAPK1): 22800 nM
- number of kinases out of 102 with activity higher than 75% [1]: 98
- IC50 [2]: > 100000 nM
- IC50 (PIM1 [3]): 14 nM
- IC50 value ratio of GSK3α/PAK1 (GSK3α [4]; 100 μM ATP): < 0.000009
- selectivity for the α- over β-isoform of GSK3 (GSK3α [4]; IC50 ratio, 100 μM ATP): ca. 7 fold
- lower IC50 value compared to respective pyridocarbazole ligand, GSK3α (GSK3α [4]; metal complex vs free ligand): 8890 fold
- IC50 (GSK3α [4]; read-out: IC50 GSK3α, 100 μM ATP): 0.9 nM
- residual activity CLK2 (CLK2): 33%
- residual activity PIM1 (PIM1 [5]): 13%
- IC50 (FLT4): 1180 nM
- IC50 (GSK3β [6]): 6 nM
- IC50 (MLCK): 22 nM
- residual activity GSK3α (GSK3α [7]): 6%
- residual activity GSK3β (GSK3β [8]): 58%

Source: publication PMC3076536 (Journal of the American Chemical Society, 2011)
